STAT1 activator – STAT1 signaling activation | NIH 3T3 STAT1-luciferase reporter, IFN-gamma, luminescence; 100% = IFN-gamma alone, no compound | activation (% of control), % at 5.5 µM | hit rate 2.6% among 200,000;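 active = activation above the screen-wide mean activation plus 3 SD, cut at about 130% in these data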;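 note: raw ratio to IFN-gamma control signal so 100% means no change and 0% no light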
Wee1 stabilizer – blocks degradation of human Wee1 kinase; P30291; HeLa Luc-Wee1K328M stability, luciferase luminescence; 100% = proteasome inhibitor MG132 effect; reporter increase, % at 5 µM; hit rate 1.2% among 220,000; AID 1321;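 active = activation above the mean of all tested compounds plus 3 SD, set per screening run, cut at about 8.8% in these data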;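 note: cells exposed to compound for 20 h before luminescence read; 0% = DMSO alone and 100% = MG132 at 30 µM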
APP 5'UTR act – activates APP 5'UTR luciferase reporter | AID 1276 | hit rate 1% among 190,000 | SH-SY5Y APP 5'UTR luciferase reporter, luminescence; zero percent = DMSO vehicle wells | activation, % at 2 µM;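 active = activation above a set limit, based on mean plus 3 SD of controls, cut at about 140% in these data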
p97 ATPase inh – inhibitors of human p97 ATPase; P55072; recombinant p97 ATPase, Kinase-Glo ATP luminescence, 3 h; inhibition, % at 8 µM; hit rate 0.42% among 220,000; AID 1481; in the data active = inhibition above about 15%;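 note: 0% = DMSO vehicle and 100% = wells lacking enzyme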
NF-kB expr up – raises NF-kB expression in human neuronal cells; fold change at 12.5 µM; NF-kB reporter expression; hits give high values; hit rate 1.6% among 190,000; in the data active = fold change above about 3.3
MDM2 E3 inh – blocks human Mdm2 ubiquitin ligase activity. Q00987. cell-based MDM2 ubiquitination luciferase reporter, 2 h; 0 = plate control, 100 = twice control, blank-subtracted. signal enhancement, % at 5 µM. hit rate 0.11% among 210,000. AID 1230;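 active = signal enhancement of 30% or more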;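 note: luminescence tracks abundance of the self-degrading MDM2-luciferase fusion protein; higher signal means inhibition of MDM2 E3 ligase activity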
Target sequence (Q00987 whole entry, looked up, the tested form may be a part): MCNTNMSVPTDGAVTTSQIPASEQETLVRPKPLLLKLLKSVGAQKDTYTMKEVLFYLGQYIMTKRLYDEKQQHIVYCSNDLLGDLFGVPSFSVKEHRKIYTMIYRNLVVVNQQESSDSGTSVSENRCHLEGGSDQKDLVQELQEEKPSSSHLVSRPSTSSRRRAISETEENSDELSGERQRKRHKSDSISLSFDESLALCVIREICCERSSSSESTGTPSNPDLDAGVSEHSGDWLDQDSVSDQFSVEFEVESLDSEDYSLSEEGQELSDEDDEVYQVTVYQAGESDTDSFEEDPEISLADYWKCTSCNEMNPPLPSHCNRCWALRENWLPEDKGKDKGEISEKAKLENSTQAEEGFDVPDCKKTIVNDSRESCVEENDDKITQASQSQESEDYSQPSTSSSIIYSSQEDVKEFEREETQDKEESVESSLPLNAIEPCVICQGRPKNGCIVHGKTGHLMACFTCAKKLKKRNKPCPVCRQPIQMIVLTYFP
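Assay system: stable mammalian line carrying autodegrading MDM2–luciferase fusion reporter; Input: 2000 cells in each well; Compound dosing: single-point 5 µM; Schedule: 2 h compound exposure at 37 °C; Signal: SteadyLite luciferase luminescence after 15 min room-temperature reagent incubation; Evaluation: % luminescence enhancement versus blank-corrected plate control mean; Benchmarks: plate controls and plate blanks.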
STAT1 activ conf – STAT1 activation, confirmation assay; shares compounds with STAT1 activator; NIH 3T3 STAT1-luciferase reporter, IFN-gamma potentiation, luminescence; 100% = IFN-gamma EC80 alone, no compound; activation (% of control), % at 5.7 µM; hit rate 97% among 1,200;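 active = activation above a set limit carried over from the earlier primary STAT1 screen, cut at about 140% in these data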;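 note: simple ratio to median IFN-gamma plus DMSO wells so 0% means no light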
NFkB act STAT1ct – counter-screen for STAT1 activators: NF-kappaB activation; shares compounds with STAT1 activator; activation (% of control), % at 5.7 µM; hit rate 43% among 1,200; HEK293T NF-kB luciferase reporter, TNF-alpha stimulated, luminescence; 100% = TNF-alpha with vehicle only;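 active = activation above the mean of solvent-only control wells plus 3 SD, set per campaign, cut at about 130% in these data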;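 note: TNF-alpha given at a submaximal dose yielding about 80% of full reporter signal; values are well signal over median control so 100% means no change and 0% no light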
STAT3 act 2 – activates human STAT3, counter-screen to STAT1 activators; shares compounds with STAT1 activator; U3A cells STAT3-luciferase reporter, IL-6, luminescence; cells lack STAT1; 100 = IL-6 alone, no compound effect; activation (% of control), % at 5.7 µM; hit rate 46% among 1,200;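 active = activation above the solvent-only control well mean plus 3 SD, set per plate batch, cut at about 110% in these data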;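 note: 0% = no luminescence and 100% = median IL-6 plus DMSO wells; higher means more STAT3 reporter activation so hits are non-selective activators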
* = called active by the depositor; · = not tested or not shown. Hits are enriched below; roughly 4.6% of the tested compounds scored in any of these assays.

SMILES	STAT1 activator	Wee1 stabilizer	APP 5'UTR act	p97 ATPase inh	NF-kB expr up	MDM2 E3 inh	STAT1 activ conf	NFkB act STAT1ct	STAT3 act 2
Cc1[nH][nH]c(=O)c1C=NCc1cccc(C(F)(F)F)c1	100	0	33	4	0.92	9	·	·	·
Cc1ccccc1Nc1scc(-c2ccc(Cl)cc2)[n+]1-c1ccccc1C	101	2	0	-6	0.92	0	·	·	·
COc1ccc(NC2=C(Cl)C(=O)N(CCc3ccccc3)C2=O)c(OC)c1	99	2	26	0	1.7	-1	·	·	·
O=C(NCC1CCCO1)c1ccc(N2CCCCC2)nc1 (centres undefined)	107	3	34	-4	1.5	11	·	·	·
COc1ccc(/C=N\NC(=O)COc2ccccc2)c(C(=O)O)c1OC	97	-3	-10	-6	1.1	-2	·	·	·
CCCNC(=O)c1cc(-c2ccc(OC)cc2)on1	152*	5	123	-2	6.8*	·	170*	134*	103
O=C(O)Cc1csc(-c2cccc(F)c2)n1	104	-2	9	5	1	-19	·	·	·
O=C(CSc1nc2ccccc2c(=O)n1NC(=O)c1ccccc1)c1ccccc1	151*	4	95	-3	2	-30	159*	125	125*
Cc1nc(COc2ccccc2Cl)sc1-c1ccnc(N)n1	·	-1	·	-2	·	1	·	·	·
Cc1cccc(-n2ncc3c(NC4CCCCC4)ncnc32)c1	168*	2	180*	2	7.2*	-25	239*	138*	102
Nc1ccc2nn(-c3cccc4ccccc34)nc2c1	94	0	-10	10	1.1	-2	·	·	·
CCC(=O)Nc1cccc(NC(=S)NC(=O)c2cc3ccccc3o2)c1	157*	-2	153*	5	0.99	-30	235*	122	111*
Cn1cc(Cl)c(C(=O)Nc2nc3ccc([N+](=O)[O-])cc3s2)n1	105	0	18	-5	1.8	3	·	·	·
Cc1ccc(S(=O)(=O)N(C)C)cc1NC(=S)N1CCN(Cc2ccc3c(c2)OCO3)CC1	84	-1	5	1	1.4	-11	·	·	·
Oc1[nH]c2ccccc2c1C=Nc1ccc2c(c1)OCO2	192*	1	141*	0	4.9*	-10	263*	144*	103
CCOC(=O)c1c(C)[nH]c(C(=O)OCCOc2ccccc2C)c1C	159*	3	118	-7	3.4*	-12	183*	125	123*
O=C(Nc1ccc2c(c1)CCC2)c1cccc(F)c1	162*	-1	170*	-1	6.8*	-14	202*	131	102
Cc1ccc2nc(-c3ccc(SCC(=O)O)nc3)[nH]c2c1	96	4	13	-1	0.74	-4	·	·	·
CCOC(=O)C(=O)c1c(-c2ccc(C)cc2)nc2ccccn12	95	-3	2	2	1.1	6	·	·	·
COc1ccc(Nc2nc(-c3cccs3)cs2)cc1	182*	-1	105	-1	2.3	-28	214*	151*	122*
CCOC(=O)c1sc(NC(=O)Nc2ccccc2Cl)cc1C	186*	3	220*	0	4.2*	-29	295*	113	96
CCOc1ccc(-n2c(C)cc(/C=N/Nc3nc(C)cc(=O)[nH]3)c2C)cc1	·	3	·	3	·	-7	·	·	·
O=C(Nc1ccc2ccccc2c1)c1onc2c1CCCC2	154*	-3	206*	2	8.1*	-54	270*	121	98
Oc1sc(C=Nc2ccccc2)c2ccccc12	166*	1	153*	1	8.1*	-9	209*	141*	108
c1ccc2c(c1)oc1c(Nc3ccc4c(c3)OCCO4)ncnc12	180*	7	164*	5	5*	-33	260*	141*	114*
SMILES	STAT1 activator	Wee1 stabilizer	APP 5'UTR act	p97 ATPase inh	NF-kB expr up	MDM2 E3 inh	STAT1 activ conf	NFkB act STAT1ct	STAT3 act 2
COC(=O)c1cc(C(=O)NCc2ccccc2)c(=O)[nH]c1C	111	0	-18	4	1.2	9	·	·	·
O=C(NC(=S)NCC1CCCO1)c1ccc(Cl)cc1 (centres undefined)	120	1	12	3	1.1	-1	·	·	·
C=CCNc1ncnc2c1cnn2-c1ccc(Cl)cc1	177*	5	239*	6	5.4*	-22	266*	133	108
O=C(Nc1ccc(N2CCOCC2)c(Cl)c1)c1cccc(F)c1	185*	7	109	-3	5.5*	-16	193*	135*	118*
CCOC(=O)C1=C(c2ccccc2)O/C(=C(\C(=O)OC)C(F)(F)F)S1	98	1	-23	0	1.3	-6	·	·	·
Cc1cccn2cc(-c3ccc(F)cc3)cc12	108	4	19	1	1.6	2	·	·	·
Nc1ccc2nn(-c3ccccc3)nc2c1	155*	4	93	7	3	4	203*	132	110
CCC(=O)Nc1cccc(NC(=S)NC(=O)c2ccccc2)c1	151*	2	45	7	2.5	-3	162*	128	114*
Cn1ccsc1=NC(=O)c1ccc(Cl)cc1	156*	3	113	-1	2.7	-10	166*	130	118*
O=C(Nc1ccc(NC(=O)c2cccs2)cn1)c1ccccc1	153*	0	136*	-2	3.8*	-13	201*	133	115*
O=C(COC(=O)c1ccccc1NC(=O)C1CC1)c1ccc2c(c1)OCCO2	159*	-3	38	7	0.59	-12	170*	105	101
CCc1ccc(NC(=O)C(=S)NC2CCCCC2)cc1	160*	2	116	4	2.9	-23	200*	144*	113*
COc1ccc(NC(=O)c2ccc(OC(F)F)cc2)cc1Cl	166*	-1	104	2	4.4*	-2	181*	129	103
O=C(N/N=C/c1cccc([N+](=O)[O-])c1)c1ccc(Br)cc1	111	2	15	5	1.1	-26	·	·	·
O=C(Nc1nc2cc3c(cc2s1)OCCO3)c1cccs1	·	-1	·	-1	·	-58	·	·	·
O=C(NCc1ccccn1)c1cccc(NS(=O)(=O)c2ccccc2F)c1	100	-1	-9	4	1.1	12	·	·	·
